Assay results taken from the RNAGym collection of RNA variant scans (doi:10.1126/science.aae0568).
Fewer inactive variants are shown than the library holds.

B1: tRNA (parent)
chain: GUUCCGUUGGCGUAAUGGUAACGCGUCUCCCUCCUAAGGAGAAGACUGCGGGUUCGAGUCCCGUACGGAACG

Variants of: B1
Experiment: yeast fitness relative to wild type (ratio to wild type); higher = fitter; tRNA-Arg(CCU), competitive growth, 37 C, YPD
In short: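 The tRNA-Arg(CCU) gene variants were made by chemical synthesis with a 3% per-site mutation rate at 69 sites and inserted at the native genomic locus of Saccharomyces cerevisiae. After pooling, the strains were competed in YPD at 37°C for 24 hours in six parallel replicates. Gene amplicons from the start population and each end population were read by 100-nucleotide paired-end sequencing, and Darwinian fitness relative to wild type was taken from genotype frequency changes. Genotypes needed ≥ 100 starting reads, and estimates < 0.5 were set to 0.5.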

Row | Variant | yeast fitness
1 | U54G C55G A65U | ≤ 0.5
2 | U54G G63C A69C | 0.535
3 | C55G G58C | 0.587
4 | G52C G56C | ≤ 0.5
5 | C55U G63A A69C | 0.537
6 | C49U U53A G68A | ≤ 0.5
7 | C55U C62U G67C | ≤ 0.5
8 | G52C A69U | 0.707
9 | U53G A57G C62U | 0.62
10 | G50C G52A | 0.607
11 | C55U C60G | ≤ 0.5
12 | C55A G67A | 0.658
13 | U53A C62G | 0.598
14 | G50A U53A A57G G58A A69C | 0.657
15 | C55G G63A | 0.622
16 | C55G G63C | 0.636
17 | G51A G56A C62G | ≤ 0.5
18 | G56A G58C C61G | 0.707
19 | G50A G58C C66U | 0.649
20 | C49U C61A A65U | ≤ 0.5
21 | G52A G56C | 0.687
22 | G52A G56A | 0.727
23 | G50C U53C | 0.614
24 | G51U A70G | 0.707

Row | Variant | yeast fitness
25 | C55A G58A | 0.55
26 | C55A G58C | 0.534
27 | G51A U54C | 0.715
28 | C55A A65U | 0.572
29 | C49U C61U A70G | 0.831
30 | G50A C55U G67C | 0.563
31 | G50A G67C G68U | ≤ 0.5
32 | C49A A57C A69U | 0.528
33 | C49A A57C A69C | ≤ 0.5
34 | G56A A65G C66U A69U | 0.573
35 | G51A G58C | 0.901
36 | C55A C66G | ≤ 0.5
37 | C55A C66U | 0.694
38 | C49U A70G | 1.07
39 | C55A A70G | 0.557
40 | G50C G68C | 0.715
41 | C55U G56C | 0.593
42 | C49G U59G | 0.635
43 | G52A A57G | 0.852
44 | G52C C55U | 0.522
45 | C49G G56C G67C | ≤ 0.5
46 | G52A C61U G68A | 0.561
47 | C49A C60G | 0.638
48 | G50A G63C | 0.737

Row | Variant | yeast fitness
49 | G50C A57C C61U | 0.613
50 | C55G G67A | 0.729
51 | C55G A57U G67A | ≤ 0.5
52 | C49A C61G | 0.541
53 | C49A C61U | 0.607
54 | U54C C60G | 0.539
55 | G50A C61U | 0.863
56 | U54C G67C | 0.944
57 | U54C G67A | 0.817
58 | C49A G56C G68C | 0.574
59 | C55U G63A A65G | ≤ 0.5
60 | C49U C61G A69C | 0.559
61 | C49U G58A | 0.948
62 | C55G A65G C66G | 0.567
63 | C55G C62A | 0.619
64 | C55G C62G | 0.602
65 | U53A C55A C62U G63A A65U | ≤ 0.5
66 | G50C C61U | 0.609
67 | U54C C55U | 0.72
68 | U54C C55A | 0.635
69 | U53A C62U A69U | ≤ 0.5
70 | U54C A57U | 0.595
71 | C49A G67A G68U | ≤ 0.5
72 | C49G U53C | 0.723

Row | Variant | yeast fitness
73 | G52A G67A | 0.831
74 | U53C U64C | 0.817
75 | C55A U59C | 0.647
76 | G52A G58C | 0.801
77 | U54C C66G | 0.803
78 | C55G A57U C62U | 0.544
79 | C49G U53A C66U | ≤ 0.5
80 | C55U G63A | 0.643
81 | G50C A65G | 0.766
82 | U54A U59C C61G | ≤ 0.5
83 | C49A U59A | 0.681
84 | U53C G68C | 0.846
85 | C49U U53A | 0.791
86 | C49U A57U | 0.632
87 | G52C C66A | 0.538
88 | G52C C66G | 0.6
89 | C49G G50A G68C A69G | ≤ 0.5
90 | C55U U59C | 0.683
91 | C55U C66U | 0.667
92 | C49A C55G | ≤ 0.5
93 | G50C U54A C61A | 0.676
94 | G52A U59A C61A | ≤ 0.5
95 | C49G G56A A69C | 0.73
96 | G51A A65U A69C | ≤ 0.5

Row | Variant | yeast fitness
97 | C49A G52A C61U | ≤ 0.5
98 | G51A U53A | 0.534
99 | C49A A57C A65G | ≤ 0.5
100 | C49G U59A G63A | 0.564
101 | G56A C62A | 0.697
102 | G56A C62G | 0.643
103 | G51A U53G G58A | ≤ 0.5
104 | U53A C66U | 0.709
105 | G56A A65G C66U G68A | 0.609
106 | G52A G56A A65U A70G | ≤ 0.5
107 | G50C A57G | 0.789
108 | C49G G58A | 0.844
109 | U53A G56A A65U | ≤ 0.5
110 | U53C G56A | 0.802
111 | G52C G68A | 0.583
112 | G52A C60U | 0.579
113 | G50A G52C | 0.663
114 | G51C C61G A70C | 0.542
115 | G52A A69C | 0.738
116 | C55G A70C | 0.566
117 | C55G A70U | 0.653
118 | C55G G58A A69C | ≤ 0.5
119 | C49A A70G | 0.675
120 | G52C C62U | 0.559

Row | Variant | yeast fitness
121 | G52A A65C | 0.848
122 | U54G C61U G67C | ≤ 0.5
123 | U53A G68C | 0.6
124 | C49U G51C A69C | ≤ 0.5
125 | G52A C66G G68C | 0.65
126 | C55A C62A | 0.518
127 | G56A C61U | 0.994
128 | C55A G63A | 0.55
129 | G51A C60U G68A | ≤ 0.5
130 | G50A U59A G67C | ≤ 0.5
131 | C55G C60G | ≤ 0.5
132 | U53A C60G G67A A70C | ≤ 0.5
133 | G50C U54C | 0.635
134 | G52C A65U G67C | ≤ 0.5
135 | C49G G58A C66G | 0.564
136 | C55G U59A | 0.677
137 | C55U A57U U64G | 0.585
138 | U53A U59C | 0.555
139 | G51C C60G G67U | ≤ 0.5
140 | U53A C60G | 0.617
141 | G51A C60U G67A | 0.567
142 | C49U A65U A69U | 0.861
143 | G56A A69C | 1.04
144 | C55A A57C G58A | ≤ 0.5

Row | Variant | yeast fitness
145 | C49U U54A C55G | ≤ 0.5
146 | C49U G68A | 0.85
147 | C49U G68U | 0.976
148 | C49U U64A A69U | 0.558
149 | U53C C61A G68A | 0.58
150 | U54A A57U G63C A69U | ≤ 0.5
151 | C49G U64G A65G A70U | 0.683
152 | C49G A70C | 0.845
153 | C49G A70U | 0.872
154 | C49G A70G | 0.832
155 | G50C C55G | 0.56
156 | G50C C55U | 0.716
157 | G50C G51A | 0.76
158 | G52C C61A | ≤ 0.5
159 | G52C C61U | 0.66
160 | G51C A65G | 0.593
161 | C49U G51A A69U | 0.573
162 | C55A G56A | 0.514
163 | C49U C60A A70G | 0.546
164 | U54G A57G | 0.615
165 | U54A C55A C66G | 0.714
166 | G52C U64G | 0.614
167 | U53C G58C | 0.977
